In ChEMBL document CHEMBL2412990, “Synthesis and pharmacological evaluation of new N-phenylpiperazine derivatives designed as homologues of the antipsychotic lead compound LASSBio-579” (Eur J Med Chem, 2013) one finds Ki data, which are given here for six compounds.

One assay addresses D(2) dopamine receptor (Rattus norvegicus, UniProt P61169). Description: Displacement of [3H]-YM-09151-2 from D2 receptor in rat brain striatal membranes after 60 mins by liquid scintillation counting. In kind it is cell membranes, Membrane. Background: Loss of bound radioactivity is the signal in a displacement assay; it reports binding, not function.
Assay [1] has as its target T1, 5-hydroxytryptamine receptor 1A (Rattus norvegicus, UniProt P19327).
T1 sequence (P19327 whole entry): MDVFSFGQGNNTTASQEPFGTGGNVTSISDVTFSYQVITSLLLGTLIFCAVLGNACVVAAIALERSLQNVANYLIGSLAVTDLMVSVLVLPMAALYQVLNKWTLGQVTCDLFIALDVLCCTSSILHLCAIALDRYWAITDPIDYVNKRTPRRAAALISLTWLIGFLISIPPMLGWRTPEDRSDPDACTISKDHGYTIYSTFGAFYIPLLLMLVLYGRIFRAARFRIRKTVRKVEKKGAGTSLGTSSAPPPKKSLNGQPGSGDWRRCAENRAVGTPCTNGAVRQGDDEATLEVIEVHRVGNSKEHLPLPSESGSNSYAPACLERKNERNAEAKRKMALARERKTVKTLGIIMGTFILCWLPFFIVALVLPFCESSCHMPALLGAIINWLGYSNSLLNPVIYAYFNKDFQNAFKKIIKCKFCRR
The assay can be described thus: Displacement of [3H]-8-OH-DPAT from 5HT1A receptor in rat brain hippocampal membranes after 15 mins by liquid scintillation counting. In kind it is cell membranes, Membrane. Summed up:
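Hippocampal membranes, 40 µg protein, incubated with 1 nM [3H]-8-OH-DPAT at 37 °C for 15 min under yellow light. Buffer was 50 mM Tris-HCl pH 7.4 with 1 mM CaCl2, 1 mM MnCl2 and pargyline. Filters were soaked in 0.5% polyethyleneimine. IC50 came from nonlinear regression fitted with one or two sites. Ki by Cheng-Prusoff, using Kd from saturation experiments.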

For assay [2], the target named is T2, 5-hydroxytryptamine receptor 2C (Homo sapiens, UniProt P28335).
T2 sequence (P28335 whole entry): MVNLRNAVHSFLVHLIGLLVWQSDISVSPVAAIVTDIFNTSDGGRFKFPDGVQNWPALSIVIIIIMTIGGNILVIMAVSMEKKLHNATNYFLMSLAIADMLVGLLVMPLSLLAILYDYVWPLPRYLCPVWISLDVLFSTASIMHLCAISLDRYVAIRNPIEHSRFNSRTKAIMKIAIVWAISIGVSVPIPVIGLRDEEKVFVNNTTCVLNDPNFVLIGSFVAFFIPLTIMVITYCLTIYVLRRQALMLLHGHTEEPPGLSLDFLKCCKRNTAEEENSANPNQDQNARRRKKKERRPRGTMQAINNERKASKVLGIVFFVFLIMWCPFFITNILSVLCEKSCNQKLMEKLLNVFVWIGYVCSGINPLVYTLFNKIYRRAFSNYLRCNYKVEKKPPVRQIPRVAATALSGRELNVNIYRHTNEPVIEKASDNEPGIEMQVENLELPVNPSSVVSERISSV
The assay can be described thus: Displacement of [3H]-mesulergine from human 5HT2C receptor after 60 mins by liquid scintillation counting.

The target in assay [3] is 5-hydroxytryptamine receptor 2A (Rattus norvegicus, UniProt P14842). The assay can be described thus: Displacement of [3H]-ketanserin from 5HT2A receptor in rat brain cortical membranes after 15 mins by liquid scintillation counting. In kind it is cell membranes, Membrane.
Assay [4] has as its target T3, Alpha-1B adrenergic receptor (Rattus norvegicus, UniProt P15823).
T3 sequence (P15823 whole entry): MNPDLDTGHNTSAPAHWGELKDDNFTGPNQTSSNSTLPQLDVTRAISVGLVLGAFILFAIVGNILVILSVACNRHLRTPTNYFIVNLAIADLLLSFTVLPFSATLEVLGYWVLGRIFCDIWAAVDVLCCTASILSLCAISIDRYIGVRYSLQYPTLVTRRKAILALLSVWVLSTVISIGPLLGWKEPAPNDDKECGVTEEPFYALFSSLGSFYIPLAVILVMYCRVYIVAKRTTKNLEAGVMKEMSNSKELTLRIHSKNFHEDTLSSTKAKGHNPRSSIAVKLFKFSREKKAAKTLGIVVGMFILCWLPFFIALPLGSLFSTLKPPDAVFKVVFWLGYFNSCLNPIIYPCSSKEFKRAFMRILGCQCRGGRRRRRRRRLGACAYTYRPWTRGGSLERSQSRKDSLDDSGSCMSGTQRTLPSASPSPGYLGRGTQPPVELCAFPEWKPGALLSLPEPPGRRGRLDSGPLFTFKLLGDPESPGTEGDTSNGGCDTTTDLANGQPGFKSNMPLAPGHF
Description: Displacement of [3H]-[…] from alpha1B adrenoreceptor in rat liver membranes after 45 mins by liquid scintillation counting. The class given is cell membranes, Membrane.

Another assay deals with T4, D(4) dopamine receptor (Homo sapiens, UniProt P21917).
T4 sequence (P21917 whole entry): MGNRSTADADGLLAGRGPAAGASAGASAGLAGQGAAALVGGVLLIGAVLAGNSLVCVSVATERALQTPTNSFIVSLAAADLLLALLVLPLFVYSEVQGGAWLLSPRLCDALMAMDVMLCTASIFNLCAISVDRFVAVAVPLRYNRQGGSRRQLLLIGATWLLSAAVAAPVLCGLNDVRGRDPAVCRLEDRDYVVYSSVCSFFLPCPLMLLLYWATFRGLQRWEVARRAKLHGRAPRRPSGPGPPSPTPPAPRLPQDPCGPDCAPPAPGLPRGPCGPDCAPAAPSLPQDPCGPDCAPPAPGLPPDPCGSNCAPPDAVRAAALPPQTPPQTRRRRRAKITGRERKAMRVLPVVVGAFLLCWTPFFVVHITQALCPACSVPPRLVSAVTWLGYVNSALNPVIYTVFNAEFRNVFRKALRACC
The assay can be described thus: Displacement of [3H]-YM-09151-2 from human D4 receptor after 120 mins by liquid scintillation counting.

5-hydroxytryptamine receptor 2A, sequence (P14842 whole entry): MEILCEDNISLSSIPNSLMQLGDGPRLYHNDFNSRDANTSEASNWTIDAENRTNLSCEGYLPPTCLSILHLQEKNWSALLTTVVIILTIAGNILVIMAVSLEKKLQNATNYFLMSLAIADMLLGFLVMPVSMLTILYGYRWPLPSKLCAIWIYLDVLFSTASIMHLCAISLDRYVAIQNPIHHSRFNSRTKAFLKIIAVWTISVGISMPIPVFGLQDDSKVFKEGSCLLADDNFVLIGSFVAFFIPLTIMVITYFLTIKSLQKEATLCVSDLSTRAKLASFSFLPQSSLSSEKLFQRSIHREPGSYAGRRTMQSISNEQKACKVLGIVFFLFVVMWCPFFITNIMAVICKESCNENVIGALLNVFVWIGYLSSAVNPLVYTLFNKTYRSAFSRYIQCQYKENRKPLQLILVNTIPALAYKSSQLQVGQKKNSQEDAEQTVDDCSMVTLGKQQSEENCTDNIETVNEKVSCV
D(2) dopamine receptor, sequence (P61169 whole entry): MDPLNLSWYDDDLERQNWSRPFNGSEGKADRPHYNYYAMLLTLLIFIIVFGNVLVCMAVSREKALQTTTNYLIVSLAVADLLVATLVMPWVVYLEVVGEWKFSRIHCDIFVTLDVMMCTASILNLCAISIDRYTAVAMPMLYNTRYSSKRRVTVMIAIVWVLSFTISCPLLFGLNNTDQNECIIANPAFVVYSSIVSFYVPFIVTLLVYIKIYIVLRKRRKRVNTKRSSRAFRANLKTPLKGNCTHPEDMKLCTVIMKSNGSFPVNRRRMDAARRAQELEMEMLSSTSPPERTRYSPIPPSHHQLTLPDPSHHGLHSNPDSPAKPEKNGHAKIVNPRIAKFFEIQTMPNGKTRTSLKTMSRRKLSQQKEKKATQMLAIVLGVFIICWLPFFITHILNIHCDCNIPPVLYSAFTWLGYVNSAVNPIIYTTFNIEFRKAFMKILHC

By Ki is commonly meant the equilibrium dissociation constant of an inhibitor or competing ligand from its target. High values mean lower affinity, low ones higher affinity. For `Clc1ccc(-n2cc(COCCN3CCN(c4ccccc4)CC3)cn2)cc1`, the Ki at D(2) dopamine receptor turned out to be 1900 nM; in assay [1] it was 110 nM; in assay [2], 8100 nM; in assay [3], 2490 nM; in assay [4], 850 nM; at D(4) dopamine receptor, 100 nM.
With `Clc1ccc(-n2cc(CN3CCN(c4ccccc4)CC3)cn2)cc1`, the Ki on D(2) dopamine receptor is 390 nM; in assay [1], 220 nM; in assay [2], 8630 nM; in assay [3] it was 6910 nM; in assay [4] it was 2600 nM; on D(4) dopamine receptor it was 180 nM.
As to `Clc1ccc(-n2cc(CCCCN3CCN(c4ccccc4)CC3)cn2)cc1`, the Ki on D(2) dopamine receptor was found to be 250 nM; in assay [1], 90 nM; in assay [2], 5900 nM; in assay [3] it was 650 nM; in assay [4], 570 nM; on D(4) dopamine receptor it was 800 nM.
As for `Clc1ccc(-n2cc(CCCCCN3CCN(c4ccccc4)CC3)cn2)cc1`, the Ki on D(2) dopamine receptor came to 490 nM; in assay [1], 160 nM; in assay [2], 7800 nM; in assay [3], 950 nM; in assay [4] it was 380 nM; at D(4) dopamine receptor it was 1180 nM.
For the compound `Clc1ccc(-n2cc(CCCN3CCN(c4ccccc4)CC3)cn2)cc1`, the Ki is 680 nM at D(2) dopamine receptor; 180 nM in assay [1]; 5100 nM in assay [2]; 600 nM in assay [3]; 700 nM in assay [4]; 330 nM at D(4) dopamine receptor.
As to `Clc1ccc(-n2cc(COCCCN3CCN(c4ccccc4)CC3)cn2)cc1`, the Ki at D(2) dopamine receptor came to 790 nM; in assay [1], 310 nM; in assay [2] it was 2800 nM; in assay [3] it was 650 nM; in assay [4], 400 nM; at D(4) dopamine receptor it was 1500 nM.
